Experimental findings from ChEMBL document CHEMBL1132220 (J Med Chem, 1999) are described below.

As usually defined, the IC50 is the concentration that gives 50% inhibition. As a reminder, the Ki is the equilibrium dissociation constant of an inhibitor or competing ligand from its target. A higher Ki goes with weaker binding.

The target of one experiment is Somatostatin receptor. The experiment is described as follows: Antagonism of in vitro SRIF inhibition of GH release in rat in vitro pituitary cell assay. In kind it is functional, cell-based. The following applies: pituitary gland cell. A digest of the protocol:
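Dispersed adult male rat anterior pituitary cells (trypsin/DNase), about 200 000 cells/well, cultured 4–5 days at 37 °C. GH measured by double-antibody RIA. IC50 versus SRIF, mean ± SEM of n dose–response curves.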

For experiment [1], the target named is Somatostatin receptor type 5 (Homo sapiens, UniProt P35346). The experiment is described as follows: The compound was tested for binding affinity against human Somatostatin receptor type 5. A digest of the protocol:
(§1)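 Membranes from CHO-K1 cells transfected with the cloned human receptor. Terminated by filtration on PEI-soaked GF/C filters. Nonspecific binding defined with 1.0 μM SRIF. Mean ± SEM; single values are from one experiment.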

The target in experiment [2] is Somatostatin receptor type 1 (Homo sapiens, UniProt P30872). The experiment is described as follows: The compound was tested for binding affinity against human Somatostatin receptor type 1. In short, it runs like this:
as §1

For experiment [3], the target named is Somatostatin receptor type 3 (Homo sapiens, UniProt P32745). The experiment is described as follows: The compound was tested for binding affinity against human Somatostatin receptor type 3. In short, it runs like this: (§2)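 CHO-K1 cells stably transfected (calcium phosphate) with cloned human sst3 or sst4. Membranes made in ice-cold 50 mM Tris-HCl, resuspended in 10 mM Tris-HCl, then incubated 30 min at 37 °C with 0.05 nM [125I]Tyr11-SRIF in HEPES pH 7.4 with BSA, MgCl2 and protease inhibitors. Filtered on GF/C; nonspecific binding with 1.0 µM SRIF. Mean ± SEM, or one experiment.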
Sequence of Somatostatin receptor type 3 (P32745 whole entry): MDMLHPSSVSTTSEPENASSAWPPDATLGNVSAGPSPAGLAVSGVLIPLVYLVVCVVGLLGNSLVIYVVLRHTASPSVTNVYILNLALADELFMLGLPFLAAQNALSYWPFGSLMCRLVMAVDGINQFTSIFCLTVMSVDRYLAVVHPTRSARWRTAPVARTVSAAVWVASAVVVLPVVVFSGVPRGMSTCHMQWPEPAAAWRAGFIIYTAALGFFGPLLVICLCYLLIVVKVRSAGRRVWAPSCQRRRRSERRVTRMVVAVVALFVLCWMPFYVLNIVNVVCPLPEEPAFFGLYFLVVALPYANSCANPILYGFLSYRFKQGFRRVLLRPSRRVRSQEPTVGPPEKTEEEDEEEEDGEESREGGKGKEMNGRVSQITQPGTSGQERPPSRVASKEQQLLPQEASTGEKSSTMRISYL

Experiment [4] has as its target Somatostatin receptor type 4 (Homo sapiens, UniProt P31391). The experiment is described as follows: The compound was tested for binding affinity against human Somatostatin receptor type 4. A digest of the protocol: as §2
For experiment [5], the target named is Somatostatin receptor type 2 (Homo sapiens, UniProt P30874). The experiment is described as follows: The compound was tested for binding affinity against human Somatostatin receptor type 2. A digest of the protocol: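 Membranes from CHO-K1 cells transfected with the cloned human sst2. Incubated 30 min at 37 °C with 0.05 nM [125I]MK-678 in HEPES pH 7.4 with BSA, MgCl2, Trasylol, bacitracin and PMSF. Filtration on PEI-soaked GF/C filters. Nonspecific binding defined with 1.0 μM SRIF. Mean ± SEM; single values are from one experiment.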
Sequence of Somatostatin receptor type 2 (P30874 whole entry): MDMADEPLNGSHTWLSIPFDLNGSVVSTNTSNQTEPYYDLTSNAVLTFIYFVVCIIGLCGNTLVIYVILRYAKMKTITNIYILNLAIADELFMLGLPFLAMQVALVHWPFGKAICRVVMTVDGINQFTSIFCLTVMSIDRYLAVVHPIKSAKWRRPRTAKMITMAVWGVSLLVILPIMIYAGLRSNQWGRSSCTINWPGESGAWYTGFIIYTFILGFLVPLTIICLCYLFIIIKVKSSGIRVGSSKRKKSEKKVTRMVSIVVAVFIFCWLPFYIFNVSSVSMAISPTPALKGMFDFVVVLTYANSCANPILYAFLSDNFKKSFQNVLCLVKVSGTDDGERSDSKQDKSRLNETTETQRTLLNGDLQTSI

Bridge positions count the residues as written; N and C are the ends. Square brackets hold non-standard residues; d marks the D form. Peptide text beside a SMILES is read from it. Phe(4-Cl) = N[C@@H](Cc1ccc(Cl)cc1)C(=O)O; 2Nal = N[C@@H](Cc1ccc2ccccc2c1)C(=O)O; 3Pal = N[C@@H](Cc1cccnc1)C(=O)O; Tle = CC(C)(C)[C@H](N)C(=O)O Bounds are passed on as bounds.

Sequence of Somatostatin receptor type 4 (P31391 whole entry): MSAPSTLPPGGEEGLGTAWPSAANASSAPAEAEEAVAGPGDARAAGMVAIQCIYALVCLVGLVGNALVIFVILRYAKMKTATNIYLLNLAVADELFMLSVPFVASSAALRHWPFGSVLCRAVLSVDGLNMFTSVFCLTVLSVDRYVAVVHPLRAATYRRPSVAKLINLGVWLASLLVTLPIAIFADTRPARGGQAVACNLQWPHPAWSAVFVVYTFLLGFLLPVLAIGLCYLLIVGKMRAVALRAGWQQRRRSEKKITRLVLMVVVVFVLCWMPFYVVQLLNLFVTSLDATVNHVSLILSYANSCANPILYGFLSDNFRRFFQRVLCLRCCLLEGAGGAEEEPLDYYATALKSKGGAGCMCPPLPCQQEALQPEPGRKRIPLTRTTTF
Sequence of Somatostatin receptor type 1 (P30872 whole entry): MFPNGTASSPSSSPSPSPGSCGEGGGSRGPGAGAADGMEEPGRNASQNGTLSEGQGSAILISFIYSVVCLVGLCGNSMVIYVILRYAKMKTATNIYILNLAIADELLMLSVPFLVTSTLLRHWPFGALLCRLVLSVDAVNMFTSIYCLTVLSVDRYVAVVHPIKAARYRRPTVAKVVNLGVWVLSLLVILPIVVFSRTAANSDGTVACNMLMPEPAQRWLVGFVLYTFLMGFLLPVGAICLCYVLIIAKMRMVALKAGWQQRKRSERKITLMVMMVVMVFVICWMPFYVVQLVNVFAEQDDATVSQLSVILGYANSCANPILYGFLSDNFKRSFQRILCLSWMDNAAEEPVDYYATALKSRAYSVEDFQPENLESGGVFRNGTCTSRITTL
Sequence of Somatostatin receptor type 5 (P35346 whole entry): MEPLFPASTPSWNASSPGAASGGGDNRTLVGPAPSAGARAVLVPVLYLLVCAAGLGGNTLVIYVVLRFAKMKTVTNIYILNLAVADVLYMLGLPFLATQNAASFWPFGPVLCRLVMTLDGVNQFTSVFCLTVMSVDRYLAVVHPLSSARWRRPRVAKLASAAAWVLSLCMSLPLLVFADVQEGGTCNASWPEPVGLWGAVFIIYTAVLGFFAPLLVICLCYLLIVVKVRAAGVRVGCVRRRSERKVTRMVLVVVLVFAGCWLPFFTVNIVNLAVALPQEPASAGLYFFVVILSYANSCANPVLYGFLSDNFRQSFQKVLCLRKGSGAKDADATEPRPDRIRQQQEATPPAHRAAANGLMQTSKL

`CC(C)[C@H]1NC(=O)[C@H](CCCCN)NC(=O)[C@@H](Cc2c[nH]c3ccccc23)NC(=O)[C@H](Cc2cccnc2)NC(=O)[C@@H](NC(=O)[C@@H](N)Cc2ccc(C#N)cc2)CSSC[C@H](C(=O)N[C@@H](Cc2ccc(C#N)cc2)C(N)=O)NC1=O` had an IC50 at Somatostatin receptor of 51 nM.
On the same count and under the same terms, the value for `CC(C)[C@H]1NC(=O)[C@H](CCCCN)NC(=O)[C@@H](Cc2c[nH]c3ccccc23)NC(=O)[C@H](Cc2ccccn2)NC(=O)[C@@H](NC(=O)[C@@H](N)Cc2c(F)c(F)c(F)c(F)c2F)CSSC[C@H](C(=O)N[C@@H](Cc2c(F)c(F)c(F)c(F)c2F)C(N)=O)NC1=O` was 765 nM; that for `C[C@@H](O)[C@@H]1NC(=O)[C@H](CCCCN)NC(=O)[C@@H](Cc2c[nH]c3ccccc23)NC(=O)[C@H](Cc2ccccn2)NC(=O)C(NC(=O)[C@@H](N)Cc2ccc(Cl)cc2)CSSCC(C(=O)N[C@@H](Cc2ccc3ccccc3c2)C(N)=O)NC1=O` (stereo in doubt) was 135 nM; that for `CC(C)[C@H]1NC(=O)[C@H](CCCCN)NC(=O)[C@@H](Cc2c[nH]c3ccccc23)NC(=O)[C@H](Cc2cccnc2)NC(=O)[C@@H](NC(=O)[C@@H](N)Cc2c(F)c(F)c(F)c(F)c2F)CSSC[C@H](C(=O)N[C@@H](Cc2c(F)c(F)c(F)c(F)c2F)C(N)=O)NC1=O` was 292 nM.
At Somatostatin receptor, `CC(C)[C@H]1NC(=O)[C@H](CCCCN)NC(=O)[C@@H](Cc2c[nH]c3ccccc23)NC(=O)[C@H](Cc2cccnc2)NC(=O)[C@@H](NC(=O)[C@@H](N)Cc2ccc(Cl)cc2)CSSC[C@H](C(=O)N[C@@H](Cc2ccc3ccccc3c2)C(N)=O)NC1=O` returned an IC50 of 2.6 nM.
`CC(C)[C@H]1NC(=O)[C@H](CCCCN)NC(=O)[C@@H](Cc2c[nH]c3ccccc23)NC(=O)[C@H](Cc2cccnc2)NC(=O)[C@@H](NC(=O)[C@@H](N)Cc2ccc(Br)cc2)CSSC[C@H](C(=O)N[C@@H](Cc2ccc(Br)cc2)C(N)=O)NC1=O`: the IC50 on Somatostatin receptor is 2.7 nM.
At Somatostatin receptor, `CC(C)C[C@@H]1NC(=O)[C@H](CCCCN)NC(=O)[C@@H](Cc2c[nH]c3ccccc23)NC(=O)[C@H](Cc2cccnc2)NC(=O)[C@@H](NC(=O)[C@@H](N)Cc2ccc3ccccc3c2)CSSC[C@@H](C(=O)N[C@@H](Cc2ccc3ccccc3c2)C(N)=O)NC1=O` displayed an IC50 of 48 nM.
The compound `C[C@@H](O)[C@@H]1NC(=O)[C@H](CCCCN)NC(=O)[C@@H](Cc2c[nH]c3ccccc23)NC(=O)[C@@H](Cc2ccccn2)NC(=O)C(NC(=O)[C@@H](N)Cc2ccc(Cl)cc2)CSSCC(C(=O)N[C@@H](Cc2ccc3ccccc3c2)C(N)=O)NC1=O` (stereo in doubt) had an IC50 at Somatostatin receptor of 2.7 nM.
As to `CC(C)[C@H]1NC(=O)[C@H](CCCCN)NC(=O)[C@@H](Cc2c[nH]c3ccccc23)NC(=O)[C@H](Cc2cccnc2)NC(=O)[C@@H](NC(=O)[C@@H](N)Cc2ccc(F)cc2)CSSC[C@H](C(=O)N[C@@H](Cc2ccc3ccccc3c2)C(N)=O)NC1=O`, the IC50 against Somatostatin receptor came to 6.5 nM.
For `CC(C)[C@@H]1NC(=O)[C@H](CCCCN)NC(=O)[C@@H](Cc2c[nH]c3ccccc23)NC(=O)[C@H](Cc2cccnc2)NC(=O)[C@H](NC(=O)[C@@H](N)Cc2ccc3ccccc3c2)CSSC[C@@H](C(=O)N[C@@H](Cc2ccc3ccccc3c2)C(N)=O)NC1=O`, the Ki in experiment [1] is 524 nM; in experiment [2], 348 nM; in experiment [3], 171 nM; in experiment [4] it was over 1000 nM; in experiment [5], 81 nM.
In the case of `CC(C)[C@@H]1NC(=O)[C@H](CCCCN)NC(=O)[C@@H](Cc2c[nH]c3ccccc23)NC(=O)[C@H](Cc2cccnc2)NC(=O)[C@H](NC(=O)[C@@H](N)Cc2ccc(F)cc2)CSSC[C@@H](C(=O)N[C@@H](Cc2ccc(F)cc2)C(N)=O)NC1=O`, the Ki in experiment [1] is 369 nM; in experiment [2], 435 nM; in experiment [3], 120 nM; in experiment [4], over 1000 nM; in experiment [5], 20 nM.
As for `CC[C@H](C)[C@@H]1NC(=O)[C@H](CCCCN)NC(=O)[C@@H](Cc2c[nH]c3ccccc23)NC(=O)[C@H](Cc2ccc(O)cc2)NC(=O)[C@H](NC(=O)[C@@H](N)Cc2ccc(-c3ccccc3)cc2)CSSC[C@@H](C(=O)N[C@@H](Cc2ccc(-c3ccccc3)cc2)C(N)=O)NC1=O`, the Ki in experiment [1] was 689 nM; in experiment [2], over 1000 nM; in experiment [3], 1350 nM; in experiment [4] it was over 1000 nM; in experiment [5] it was 2230 nM.
Turning to `CC(C)(C)[C@@H]1NC(=O)[C@H](CCCCN)NC(=O)[C@@H](Cc2c[nH]c3ccccc23)NC(=O)[C@H](Cc2cccnc2)NC(=O)[C@H](NC(=O)[C@@H](N)Cc2c[nH]c3ccccc23)CSSC[C@@H](C(=O)N[C@@H](Cc2ccc3ccccc3c2)C(N)=O)NC1=O` (H-W[dC][3Pal][dW]K[Tle]C[2Nal]-NH2; disulfide 2-7), the Ki in experiment [1] is 2250 nM; in experiment [2], over 1000 nM; in experiment [3], 210 nM; in experiment [4] it was over 1000 nM; in experiment [5], 84 nM.
For `CC(C)[C@@H]1NC(=O)[C@H](CCCCN)NC(=O)[C@@H](Cc2c[nH]c3ccccc23)NC(=O)[C@H](Cc2cccnc2)NC(=O)[C@H](NC(=O)[C@@H](N)Cc2ccccc2F)CSSC[C@@H](C(=O)N[C@@H](Cc2ccccc2F)C(N)=O)NC1=O`, the Ki in experiment [1] was 1580 nM; in experiment [2], 186 nM; in experiment [3], 385 nM; in experiment [4] it was over 1000 nM; in experiment [5] it was 241 nM.
`CC(C)(C)[C@@H]1NC(=O)[C@H](CCCCN)NC(=O)[C@@H](Cc2c[nH]c3ccccc23)NC(=O)[C@H](Cc2cccnc2)NC(=O)[C@H](NC(=O)[C@@H](N)Cc2ccc(Cl)cc2)CSSC[C@@H](C(=O)N[C@@H](Cc2ccc3ccccc3c2)C(N)=O)NC1=O` (H-[Phe(4-Cl)][dC][3Pal][dW]K[Tle]C[2Nal]-NH2; disulfide 2-7): the Ki is 520 nM in experiment [1]; over 1000 nM in experiment [2]; 100 nM in experiment [3]; 895 nM in experiment [4]; 12 nM in experiment [5].
`CC(C)[C@H]1NC(=O)[C@H](CCCCN)NC(=O)[C@@H](Cc2c[nH]c3ccccc23)NC(=O)[C@H](Cc2c[nH]cn2)NC(=O)C(NC(=O)[C@@H](N)Cc2c(F)c(F)c(F)c(F)c2F)CSSCC(C(=O)N[C@@H](Cc2c(F)c(F)c(F)c(F)c2F)C(N)=O)NC1=O` (stereo in doubt): the Ki in experiment [1] was 926 nM; in experiment [2], 69 nM; in experiment [3], 124 nM; in experiment [4], over 1000 nM; in experiment [5], 637 nM.
Consider `CC(C)(C)[C@@H]1NC(=O)[C@H](CCCCN)NC(=O)[C@@H](Cc2c[nH]c3ccccc23)NC(=O)[C@H](Cc2cccnc2)NC(=O)[C@H](NC(=O)[C@@H](N)Cc2ccc3ccccc3c2)CSSC[C@@H](C(=O)N[C@@H](Cc2ccc3ccccc3c2)C(N)=O)NC1=O` (H-[2Nal][dC][3Pal][dW]K[Tle]C[2Nal]-NH2; disulfide 2-7), for which the Ki was 631 nM in experiment [1]; over 1000 nM in experiment [2]; 371 nM in experiment [3]; 145 nM in experiment [4]; 35 nM in experiment [5].
Regarding `CC(C)[C@@H]1NC(=O)[C@H](CCCCN)NC(=O)[C@@H](Cc2c[nH]c3ccccc23)NC(=O)[C@H](Cc2cccnc2)NC(=O)[C@H](NC(=O)[C@@H](N)Cc2ccc(I)cc2)CSSC[C@@H](C(=O)N[C@@H](Cc2ccc(I)cc2)C(N)=O)NC1=O`, the Ki in experiment [1] turned out to be 48 nM; in experiment [2], 575 nM; in experiment [3] it was 18 nM; in experiment [4], 436 nM; in experiment [5] it was 32 nM.
